Assay results taken from PubChem BioAssay AID504403 (Broad Institute, 2011).
Activity calls are given as the source filed them.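 How the source made its calls: active means active in every replicate test, each curve reaching caspase activation of 10% of the positive control signal; inconclusive means replicate tests disagree, some active and some inactive; inactive means inactive in every replicate test.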

Experiment: Bax/Bak-independent caspase signal in fibroblasts – cell-based, mouse embryonic fibroblasts, luminescence, dry powder, set 3, counter-screen for A1 inhibitor project, dose response (AID 504403)
Settings: Bax/Bak-/- MEF caspase activation, CaspaseGlo luminescence, 3 h
In short: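 Material – Bax/Bak-null MEF cells · Quantity – 2500 cells per well · Buffer or medium – RPMI-1640, 10% heat-inactivated FBS · Times – compound 3 h at 37 °C, pre-read cooling 30 min · Technique – Caspase-Glo luminescent caspase assay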

[1] = measured here: test 2 replicate, at 35 µM, stronger effect = higher value

SMILES	caspase activation (at 35 µM (top of the series))	caspase activation [1]	outcome [1]
Cc1ccc(Sc2c(Sc3ccc(C)cc3)c3ccccc3n(Cc3ccccc3)c2=O)cc1	0.02% (inactive)	-0.616%	
COCCn1c(=O)c([N+](=O)[O-])c(Cl)c2ccccc21	0.693% (inactive)	-0.136%	
COc1nc2ccccc2c(Cl)c1[N+](=O)[O-]	0.674% (inactive)	0.222%	
C/C(=N\Nc1nc(N2CCCCC2)nc(N2CCCCC2)n1)c1ccc(F)cc1	-0.284% (inactive)	-0.01%	
O=c1[nH]c2ccccc2c(Cl)c1[N+](=O)[O-]	0.348% (inactive)	0.47%	
Cc1ccc(Sc2c([N+](=O)[O-])c(=O)n(Cc3ccccc3)c3ccccc23)cc1	1.91% (inactive)	-0.307%	
Cn1c(=O)c(Sc2ccccn2)c(Sc2ccccn2)c2ccccc21	0.166% (inactive)	-0.337%	
Cn1c(=O)c([N+](=O)[O-])c(Cl)c2ccccc21	0.366% (inactive)	-0.494%	
Cc1ccc(Sc2c([N+](=O)[O-])c(=O)n(C)c3ccccc23)cc1	0.309% (inactive)	-0.613%	
COc1c([N+](=O)[O-])c(=O)n(C)c2ccccc12	0.061% (inactive)	0.257%	
O=C(COc1ccc(Cl)cc1Cl)NNc1nc(N2CCOCC2)nc(N2CCOCC2)n1	-0.22% (inactive)	0.018%	
CCn1c(=O)c([N+](=O)[O-])c(Sc2ccc(C)cc2)c2ccccc21	-0.025% (inactive)	-0.559%	
COCCn1c(=O)c([N+](=O)[O-])c(Sc2ccc(C)cc2)c2ccccc21	0.682% (inactive)	-0.602%	
Cn1c(=O)c([N+](=O)[O-])c(Sc2ccccn2)c2ccccc21	0.303% (inactive)	0.033%	
COc1ccc(CCNc2nc(N3CCOCC3)nc(N3CCOCC3)n2)cc1OC	0.042% (inactive)	0.071%	
CCn1c(=O)c([N+](=O)[O-])c(Cl)c2ccccc21	1.21% (inactive)	3.07%	
CC1(C)CCC(c2ccc(Cl)cc2)=C(CN2CCN(c3ccc(C(=O)NS(=O)(=O)c4ccc(N[C@H](CCN5CCOCC5)CSc5ccccc5)c(S(=O)(=O)C(F)(F)F)c4)cc3)CC2)C1			inactive
COc1nc2ccccc2c(Sc2ccc(C)cc2)c1[N+](=O)[O-]	0.017% (inactive)	-0.171%	
Cc1ccc(Sc2c(Sc3ccc(C)cc3)c3ccccc3n(C)c2=O)cc1	-0.06% (inactive)	-0.477%	
COc1ccc(CCNc2nc(N3CCCC3)nc(N3CCCC3)n2)cc1OC	0.084% (inactive)	0.515%	
Cc1ccc(S(=O)(=O)c2c([N+](=O)[O-])c(=O)n(C)c3ccccc23)cc1	0.276% (inactive)	0.073%	
Cn1c(=O)c([N+](=O)[O-])c(S(C)(=O)=O)c2ccccc21	-0.102% (inactive)	-0.421%	
COc1ccc(N2CCN(c3nc(NCCc4ccc(OC)c(OC)c4)nc(N4CCOCC4)n3)CC2)cc1	0.143% (inactive)	0.46%	
CCn1c(=O)c(Sc2ccc(C)cc2)c(Sc2ccc(C)cc2)c2ccccc21	0.078% (inactive)	-0.17%	
O=c1[nH]c2ccccc2c(O)c1[N+](=O)[O-]	0.504% (inactive)	-0.232%	
O=c1c([N+](=O)[O-])c(Cl)c2ccccc2n1Cc1ccccc1	-0.005% (inactive)	3.16%	
COCCn1c(=O)c(Sc2ccc(C)cc2)c(Sc2ccc(C)cc2)c2ccccc21	-0.103% (inactive)	-0.586%	
